Values after ≈ are worked out from the molar mass of the structure shown.
Experiments:
[1] = molecular target: Phospholipase D2 (Homo sapiens, UniProt O14939); test: Inhibition of PLD2 (unknown origin) expressed in human HEK cells by immunoprecipitation; assay type: cell-based
In short: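 PLD1 or PLD2 immunoprecipitated from HEK-293 cell lysates and captured on plate with an antibody (ELISA format); 08:0 phosphatidylcholine substrate; released choline detected by Amplex Red readout.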

[2] = Unbound clearance in iv dosed rat administered as cassette dose; assay type: ADME, organism-based; conditions: in vivo
In short: (§1)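 Rat IV clearance from cassette dosing; unbound clearance calculated as CL/fu.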

[3] = Microsomal stability in rat liver microsomes assessed as intrinsic clearance; assay type: ADME, Microsome; conditions: read-out: CLH
In short: (§2)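 Intrinsic clearance (CLint) determined in rat or human liver microsomes.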

[4] = Kinetic solubility of compound at pH 6.8; assay type: physicochemical; conditions: buffer, read-out: Kinetic_solubility
In short: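 Kinetic solubility measured at pH 6.8.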

[5] = Microsomal stability in human liver microsomes assessed as intrinsic clearance; assay type: ADME, Microsome; conditions: read-out: CLH; in short: as §2
[6] = Clearance in iv dosed rat administered as cassette dose; assay type: ADME, organism-based; conditions: in vivo; in short: as §1
[7] = molecular target: T1, Phospholipase D1 (Homo sapiens, UniProt Q13393); test: Inhibition of PLD1 (unknown origin) expressed in human HEK cells by immunoprecipitation assay; assay type: cell-based
T1 sequence (Q13393 whole entry): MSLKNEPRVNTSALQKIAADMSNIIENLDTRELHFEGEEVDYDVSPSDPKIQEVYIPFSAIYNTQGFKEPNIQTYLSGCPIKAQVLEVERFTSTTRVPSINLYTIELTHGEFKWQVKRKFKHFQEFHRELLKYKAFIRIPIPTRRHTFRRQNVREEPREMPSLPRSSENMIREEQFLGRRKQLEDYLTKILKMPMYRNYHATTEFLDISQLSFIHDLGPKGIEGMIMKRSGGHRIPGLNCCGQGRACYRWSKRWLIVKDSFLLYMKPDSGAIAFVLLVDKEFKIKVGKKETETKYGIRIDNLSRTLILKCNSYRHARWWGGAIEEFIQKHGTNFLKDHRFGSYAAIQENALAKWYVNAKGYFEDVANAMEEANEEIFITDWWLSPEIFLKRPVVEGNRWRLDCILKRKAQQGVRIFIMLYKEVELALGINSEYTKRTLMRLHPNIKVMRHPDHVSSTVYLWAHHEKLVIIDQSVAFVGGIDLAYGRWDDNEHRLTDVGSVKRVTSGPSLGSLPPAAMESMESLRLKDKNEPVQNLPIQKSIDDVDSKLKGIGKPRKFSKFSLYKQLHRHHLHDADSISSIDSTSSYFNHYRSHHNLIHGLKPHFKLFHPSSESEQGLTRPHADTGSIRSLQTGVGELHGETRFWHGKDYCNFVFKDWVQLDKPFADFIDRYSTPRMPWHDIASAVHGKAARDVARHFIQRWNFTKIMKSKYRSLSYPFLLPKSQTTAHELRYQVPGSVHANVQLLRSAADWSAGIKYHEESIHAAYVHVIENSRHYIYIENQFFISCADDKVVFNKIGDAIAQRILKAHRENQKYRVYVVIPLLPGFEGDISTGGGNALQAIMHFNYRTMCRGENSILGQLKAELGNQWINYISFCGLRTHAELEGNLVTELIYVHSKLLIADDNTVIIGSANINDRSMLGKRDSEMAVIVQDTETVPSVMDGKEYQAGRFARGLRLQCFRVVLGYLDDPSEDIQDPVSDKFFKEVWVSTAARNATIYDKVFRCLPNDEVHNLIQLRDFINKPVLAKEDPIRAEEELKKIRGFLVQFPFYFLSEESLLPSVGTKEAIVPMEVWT

[8] = molecular target: Phospholipase D1 (Homo sapiens) (UniProt Q13393); test: Inhibition of PLD1 in human Calu-1 cells assessed as reduction in d9-phosphobutanol formation by mass spectrometry-based transphosphatidylation assay
[9] = test system: MDR1 (P-gp); test: Efflux ratio of apparent permeability from basolateral to apical side over apical to basolateral side in dog MDCK-MDR1 cells; assay type: ADME, cell-based, Canis lupus familiaris
In short: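 Efflux ratio calculated as Papp(B–A)/Papp(A–B) across MDR1-transfected MDCK monolayers.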

[10] = test system: BCRP; test: Efflux ratio of apparent permeability from basolateral to apical side over apical to basolateral side in dog MDCK-BCRP cells; assay type: ADME, cell-based, Canis lupus familiaris

Sequence of Phospholipase D2 (O14939 whole entry): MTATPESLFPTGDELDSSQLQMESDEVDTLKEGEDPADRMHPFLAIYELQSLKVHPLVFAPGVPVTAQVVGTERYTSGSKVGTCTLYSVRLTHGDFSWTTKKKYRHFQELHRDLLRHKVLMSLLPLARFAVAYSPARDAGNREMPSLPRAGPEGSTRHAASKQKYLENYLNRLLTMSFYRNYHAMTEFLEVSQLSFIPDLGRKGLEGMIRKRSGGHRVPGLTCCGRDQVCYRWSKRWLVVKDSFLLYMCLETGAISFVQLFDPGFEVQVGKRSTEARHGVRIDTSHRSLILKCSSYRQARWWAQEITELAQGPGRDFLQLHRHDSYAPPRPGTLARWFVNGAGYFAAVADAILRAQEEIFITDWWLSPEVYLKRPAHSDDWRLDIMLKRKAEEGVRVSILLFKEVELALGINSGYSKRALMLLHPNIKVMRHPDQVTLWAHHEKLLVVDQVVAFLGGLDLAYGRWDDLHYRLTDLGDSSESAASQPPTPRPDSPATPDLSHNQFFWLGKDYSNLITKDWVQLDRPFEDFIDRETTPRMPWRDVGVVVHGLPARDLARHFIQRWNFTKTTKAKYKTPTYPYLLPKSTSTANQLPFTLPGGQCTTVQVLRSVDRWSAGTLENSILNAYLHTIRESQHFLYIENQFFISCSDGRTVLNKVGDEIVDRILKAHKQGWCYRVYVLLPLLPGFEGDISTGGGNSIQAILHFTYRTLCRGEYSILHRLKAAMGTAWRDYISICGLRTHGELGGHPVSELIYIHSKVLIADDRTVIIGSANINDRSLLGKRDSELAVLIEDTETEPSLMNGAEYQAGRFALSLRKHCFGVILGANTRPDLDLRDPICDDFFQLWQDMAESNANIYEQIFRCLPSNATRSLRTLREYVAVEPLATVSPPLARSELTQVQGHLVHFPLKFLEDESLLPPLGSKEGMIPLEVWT

Row | SMILES | IC50 [1] [nM] | CL free [2] [mL/min/kg] | CLint scaled [3] [mL/min/kg] | solubility kinetic [4] [µg/mL] | CLint scaled [5] [mL/min/kg] | clearance [6] [mL/min/kg] | IC50 [7] [nM] | IC50 [8] [nM] | efflux ratio [9] | efflux ratio [10]
1 | C[C@@H](CN1CCC2(CC1)C(=O)NCN2c1cccc(F)c1)NC(=O)c1ccc(Br)cc1 | 67 | > 3800 | 312 | 3.8 (≈ 7.76 µM) | 89 | 36 |  |  |  | 
2 | C[C@@H]1CN(C(=O)[C@H](C)N2CCC(n3c(=O)[nH]c4ccccc43)CC2)Cc2ccccc21 | 320 |  | > 300 |  | > 200 |  | 100 | 6 | 22 | 
3 | CC(=O)N(C)CCN1CCC(n2c(=O)[nH]c3cc(Cl)ccc32)CC1 | > 10000 |  |  |  |  |  | 130 | 180 | 24 | 
4 | C[C@@H](CN1CCC(n2c(=O)[nH]c3ccccc32)CC1)NC(=O)c1ccc(F)cc1 | 5600 |  | 170 |  | < 4 |  | 33 | 16 | 82 | 
5 | C[C@@H](CN1CCC2(CC1)OC(=O)Nc1cccnc12)NC(=O)c1ccc(F)cc1 | 4100 | 83 | 48 | 59 (≈ 148 µM) | 13 | 40 | 200 | 54 | 68 | 
6 | C[C@@H](CN1CCC2(CC1)NC(=O)Nc1ccccc12)NC(=O)c1ccc(F)cc1 | > 10000 | 74 | 66 | 51 (≈ 129 µM) | 14 | 15 | 280 | 720 | 67 | 
7 | C[C@@H]1CNCCN1C(=O)[C@H](C)N1CCC(n2c(=O)[nH]c3ccccc32)CC1 |  |  | 84 |  | 12 |  | 140 | 180 | 5.4 | 
8 | C[C@@H]1CN(C(=O)[C@H](C)N2CCC(n3c(=O)[nH]c4ccccc43)CC2)CCN1 |  | 73 | 29 |  | < 5 | 39 | 320 | 190 | 13 | 
9 | C[C@@H](C(=O)N1CCNC(C)(C)C1)N1CCC(n2c(=O)[nH]c3ccccc32)CC1 | 7000 | 73 | 56 |  | 8 | 39 | 360 | 280 | 5.2 | 
10 | C[C@@H](CN1CCC2(CC1)OC(=O)Nc1cc(F)ccc12)NC(=O)c1ccc(F)cc1 | 1000 |  | 250 |  | 68 |  | 71 | 78 | 42 | 
11 | C[C@@H](CN1CCC2(CC1)c1ccccc1NC(=O)N2C)NC(=O)c1ccc(F)cc1 | > 10000 |  | 113 | 71 (≈ 173 µM) | 39 |  | > 10000 | > 10000 | 93 | 
12 | C[C@@H](CN1CCC2(CC1)OC(=O)NC[C@H]2c1cccc(F)c1)NC(=O)c1ccc(F)cc1 | 64 | 308 | 394 | 61 (≈ 138 µM) | 38 | 119 | 22 | 2 | 12 | 
13 | C[C@@H](CN1CCC(c2n[nH]c3ccccc23)CC1)NC(=O)c1ccc(F)cc1 | > 10000 |  | 311 |  | 42 |  | 970 | 4200 | 8 | 
14 | C[C@@H](C(=O)N1CCC(F)(F)C1)N1CCC(n2c(=O)[nH]c3ccccc32)CC1 | 2900 | 192 | > 300 |  | 10 | 34 | 170 | 1200 | 2.5 | 1.2
15 | C[C@H]1CN(C(=O)[C@H](C)N2CCC(n3c(=O)[nH]c4ccccc43)CC2)CCN1 | 1100 | 73 | < 10 |  | < 5 | 39 | 76 | 160 | 5.5 | 2.3
16 | C[C@@H](CN1CCC(N2CCNC2=O)CC1)NC(=O)c1ccc(F)cc1 | > 10000 |  | 16 |  | < 4 |  | > 10000 | > 10000 | 7.7 | 
17 | CC[C@H]1CN(C(=O)[C@H](C)N2CCC(n3c(=O)[nH]c4ccccc43)CC2)CCN1 | 920 |  | 59 |  | < 4 |  | 68 | 44 | 50 | 
18 | C[C@@H](CN1CCC2(CC1)CC(=O)Nc1ccccc12)NC(=O)c1ccc(F)cc1 | > 10000 | 42 | 83 | 59 (≈ 149 µM) | 28 | 8.6 | 490 | 460 | 11 | 
19 | C[C@@H](CN1CCC(n2c(=O)oc3ccccc32)CC1)NC(=O)c1ccc(F)cc1 | > 10000 |  | 314 |  | 23 |  | 9300 | > 10000 | 2 | 
20 | C[C@@H]1CN(C(=O)[C@H](C)N2CCC(n3c(=O)[nH]c4ccccc43)CC2)C[C@H](C)N1 | 200 | 68 | 43 |  | 6.9 | 45 | 40 | 32 | 14 | 
21 | C[C@@H](CN1CCC2(CC1)OC(=O)Nc1ccncc12)NC(=O)c1ccc(F)cc1 | 3200 | 69 | 50 | 58 (≈ 146 µM) | 12 | 48 | 110 | 78 | 47 | 
22 | C[C@@H](CN1CCC2(CC1)OC(=O)Nc1ccccc12)NC(=O)c1ccc(F)cc1 | 1300 | 172 | 103 | 76 (≈ 191 µM) | 39 | 40 | 66 | 74 | 218 | 
23 | C[C@@H](C(=O)N1CCOCC1)N1CCC(n2c(=O)[nH]c3ccccc32)CC1 | > 10000 |  | 162 |  | < 5 | 13 | 380 | 560 | 36 | 1.5
24 | C[C@@H](CN1CCC(N2C(=O)Cc3ccccc32)CC1)NC(=O)c1ccc(F)cc1 | > 10000 |  | 311 |  | 42 |  | 1200 | 1100 | 8 | 

— ChEMBL document CHEMBL5046323, “Discovery of Phospholipase D Inhibitors with Improved Drug-like Properties and Central Nervous System Penetrance” (ACS Med Chem Lett, 2022)
